According to ChEMBL document CHEMBL1144541, “Antinociceptive and antiinflammatory activities and QSAR studies on 2-substituted-4,5-diphenyl-1H-imidazoles” (2007):

Assays:
Format in all cases: functional
[1] = test system: Mus musculus; assay: Antinociceptive activity in ip dosed Swiss albino mouse assessed as latency time after 15 mins by hot plate method
Outline: (§1)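 Swiss albino mice (20–25 g) were housed 7 days at 30 ± 1 °C before testing, in groups of six. Compounds were given ip at 9.5–12.58 mg/kg as a 0.2% Tween suspension. Mice were placed on a 55 ± 0.5 °C hot plate before dosing and at 15, 30, 60 and 120 min after dosing, with a 15 s cut-off. Significance was assessed by Student's t test.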

[2] = test system: Mus musculus; assay: Antinociceptive activity in ip dosed Swiss albino mouse assessed as latency time after 60 mins by hot plate method; outline: as §1
[3] = test system: Mus musculus; assay: Antinociceptive activity in ip dosed Swiss albino mouse assessed as latency time after 120 mins by tail flick method
Outline: (§2)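 Swiss albino mice (20–25 g) received compounds ip at 9.5–12.58 mg/kg in 0.2% Tween suspension. Tail-flick latency to radiant heat was measured, with stimulus intensity set to give a 3–4 s baseline. Readings were taken just before injection and at 15, 30, 60 and 120 min after. Significance was assessed by Student's t test.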

[4] = test system: Mus musculus; assay: Antinociceptive activity in ip dosed Swiss albino mouse assessed as latency time after 120 mins by hot plate method; outline: as §1
[5] = test system: Mus musculus; assay: Antinociceptive activity in ip dosed Swiss albino mouse assessed as latency time after 15 mins by tail flick method; outline: as §2
[6] = test system: Mus musculus; assay: Antinociceptive activity in ip dosed Swiss albino mouse assessed as latency time by tail flick method; outline: as §2
[7] = test system: Rattus norvegicus; assay: Antiinflammatory activity assessed as reduction of carrageenan-induced paw volume in intraperitoneally dosed Wistar rat after 3 hrs; design: scale not given: the % may be the effect or the level left
Outline: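 Wistar rats of either sex (120–150 g) were dosed ip with compounds at 9.5–12.58 mg/kg in 0.2% Tween suspension. After 1 h, 0.05 ml of 1.0% w/v carrageenan in 0.9% NaCl was injected into the left hind paw. Paw volume was measured by mercury-displacement plethysmometry before injection and at 1, 2 and 3 h. Percent inhibition of the 3 h swelling was calculated.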

[8] = test system: Mus musculus; assay: Antinociceptive activity in ip dosed Swiss albino mouse assessed as latency time by hot plate method; outline: as §1
[9] = test system: Mus musculus; assay: Antinociceptive activity in ip dosed Swiss albino mouse assessed as latency time after 30 mins by tail flick method; outline: as §2
[10] = test system: Mus musculus; assay: Antinociceptive activity in ip dosed Swiss albino mouse assessed as latency time after 30 mins by hot plate method; outline: as §1
[11] = test system: Mus musculus; assay: Antinociceptive activity in ip dosed Swiss albino mouse assessed as latency time after 60 mins by tail flick method; outline: as §2

Compound	Activity [1] [s]	Activity [2] [s]	Activity [3] [s]	Activity [4] [s]	Activity [5] [s]	Activity [6] [s]	Activity [7] [%]	Activity [8] [s]	Activity [9] [s]	Activity [10] [s]	Activity [11] [s]
C=CCc1nc(-c2ccccc2)c(-c2ccccc2)[nH]1	5.08	5.33	4.29	5.47	4.02	3.98	32.56	4.66	4.23	5.12	4.27
Ic1ccc(-c2nc(-c3ccccc3)c(-c3ccccc3)[nH]2)cc1	4.64	6.18	6.5	6.18	4.26	4.16	27.91	4.45	5.21	5.33	5.89
c1ccc(-c2nc[nH]c2-c2ccccc2)cc1	4.83	5.05	4.02	5.2	3.92	3.9	20.94	4.66	4.01	4.83	4.01
COc1cccc(-c2nc(-c3ccccc3)c(-c3ccccc3)[nH]2)c1	5.02	7.42	7.99	8.79	4.12	4.12	37.21	4.67	4.56	6.15	6.75
Fc1ccc(-c2nc(-c3ccccc3)c(-c3ccccc3)[nH]2)cc1	4.93	9.33	10.67	10.83	4.87	4.55	79.07	4.78	7.14	7.5	8.92
O=[N+]([O-])c1cccc(-c2nc(-c3ccccc3)c(-c3ccccc3)[nH]2)c1	4.56	4.62	5.82	5.62	4.09	4.09	4.66	4.55	4.36	4.6	5.74
CN(C)c1ccc(-c2nc(-c3ccccc3)c(-c3ccccc3)[nH]2)cc1	4.76	8.33	10.18	10.3	4.45	4.26	69.77	4.5	6.32	7.16	7.93
Cc1nc(-c2ccccc2)c(-c2ccccc2)[nH]1	5.1	5.47	4.35	5.52	4.17	4.12	25.59	4.65	4.28	5.33	4.35
O=[N+]([O-])c1ccc(-c2nc(-c3ccccc3)c(-c3ccccc3)[nH]2)cc1	4.6	5.82	5.13	5.83	4.14	4.13	25.59	4.37	5.09	4.66	5.12
c1ccc(-c2nc(-c3ccccc3)c(-c3ccccc3)[nH]2)cc1	4.58	6.07	5.78	6.1	4.13	4.13	30.24	4.63	4.67	5.28	5.12
Clc1ccc(-c2nc(-c3ccccc3)c(-c3ccccc3)[nH]2)cc1	4.9	8.98	10.5	10.35	4.67	4.52	81.4	4.66	6.92	7.43	8.37
COc1ccccc1-c1nc(-c2ccccc2)c(-c2ccccc2)[nH]1	4.94	8.65	9.23	9.25	4.21	4.21	65.12	4.9	5.98	6.89	7.64
Clc1cccc(-c2nc(-c3ccccc3)c(-c3ccccc3)[nH]2)c1	5.14	7.78	8.18	8.91	4.12	4.12	55.82	4.68	4.98	6.18	6.89
Nc1ccc(-c2nc(-c3ccccc3)c(-c3ccccc3)[nH]2)cc1	4.69	8.25	10.05	10.08	4.27	4.22	81.4	4.48	6.18	7.01	7.77
Oc1ccccc1-c1nc(-c2ccccc2)c(-c2ccccc2)[nH]1	4.93	8.59	9.12	9.16	4.18	4.2	60.47	4.89	5.82	6.32	7.53
Oc1ccc(-c2nc(-c3ccccc3)c(-c3ccccc3)[nH]2)cc1	4.81	8.63	10.33	10.33	4.48	4.4	83.73	4.55	6.79	7.21	8.18
Cc1ccc(-c2nc(-c3ccccc3)c(-c3ccccc3)[nH]2)cc1	4.5	4.83	4.89	4.82	4.14	4.14	11.63	4.35	4.82	4.62	4.82
Cc1cccc(-c2nc(-c3ccccc3)c(-c3ccccc3)[nH]2)c1	4.6	4.67	5.93	5.72	4.1	4.1	9.31	4.56	4.48	4.63	5.89
Cc1ccccc1-c1nc(-c2ccccc2)c(-c2ccccc2)[nH]1	4.55	4.79	5.52	5.79	4.12	4.11	18.61	4.5	4.52	4.67	4.98
COc1cc(-c2nc(-c3ccccc3)c(-c3ccccc3)[nH]2)ccc1O	5.23	7.92	8.34	8.99	4.12	4.16	58.14	4.68	5.57	6.2	7.18
Brc1ccc(-c2nc(-c3ccccc3)c(-c3ccccc3)[nH]2)cc1	4.65	6.38	6.83	6.38	4.45	4.2	74.42	4.45	5.33	6.37	6.5
